Data on 20 molecules can be found in ChEMBL document CHEMBL5528081 (J Med Chem, 2024).

Data set [1] is described as follows: Inhibition of Nef protein-dependent MHC-1 HLA-A2 down modulation in human CD4 positive T cells transduced with replication defective HIV containing GFP reporter (delta GPE) assessed as restoration of MHC-1 measured after 24 hrs by HLA-A2 staining based flow cytometry. The format is cell-based, Human immunodeficiency virus, CD4+ T cell.
Data set [2] in a line: Therapeutic ratio, ratio of IC50 for Cytotoxicity against human CD4 positive T cells transduced with replication defective HIV containing GFP reporter (delta GPE) to IC50 for Inhibition of Nef protein-dependent MHC-1 HLA-A2 down modulation in human CD4 positive T cells transduced with replication defective HIV containing GFP reporter (delta GPE). The class given is toxicity, cell-based. The conditions noted are these: read-out: Ratio IC50. In outline:
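Primary human CD4+ T cells (PBMC, CD8-depleted, PHA then IL-2 activated) spinoculated with VSV-G-pseudotyped ΔGPE reporter; 48 h later treated with serial dilutions in R10 + 50 U/mL IL-2, top 1000 nM.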

Data set [3] can be described thus: Neutralization ratio, ratio of IC50 for Inhibition of V-ATPase-dependent lysosomal acidification in human CD4 positive T cells transduced with replication defective HIV containing GFP reporter (delta GPE) to IC50 for Inhibition of Nef protein-dependent MHC-1 HLA-A2 down modulation in human CD4 positive T cells transduced with replication defective HIV containing GFP reporter (delta GPE).

The nature of data set [4]: Cytotoxicity against human CD4 positive T cells transduced with replication defective HIV containing GFP reporter (delta GPE) assessed as cell viability by measuring vital dye uptake incubated for 72 hrs by flow cytometric assay. The conditions noted are these: time 72 hrs, read-out: TC50. The format is toxicity, cell-based. The gist of the method:
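Primary human PBMCs, CD8-depleted, PHA-L (10 ug/mL) then IL-2 activated; donor-matched mock-transduced cells plated 1×10^5/well in R10 with IL-2 (final 50 U/mL), compounds serially diluted from DMSO stocks (top 1000 nM), 72 h.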

Setting [5] is: Human immunodeficiency virus 1, CD4+ T cell, 24 h.

Regarding `C/C=C/[C@H]1O[C@@](O)([C@@H](C)[C@H](O)[C@H](C)[C@H]2OC(=O)/C(OC)=C/C(C)=C/[C@@H](C)[C@@H](O)[C@@H](CC)[C@@H](OC(C)=O)[C@H](C)C/C(C)=C/C=C/[C@@H]2OC)C[C@@H](OC(C)=O)[C@@H]1C`, the IC50 in data set [1] (setting [5]) worked out at 3.6 nM. In addition, the selectivity ratio in data set [2] stood at 2.5. In addition, in data set [3], the “Ratio IC50” value was determined as 5.4.
The corresponding values for `C/C=C/[C@H]1O[C@@](O)([C@@H](C)[C@H](O)[C@H](C)[C@H]2OC(=O)/C(OC)=C/C(C)=C/[C@@H](C)[C@@H](O)[C@@H](CC)[C@@H](O)[C@H](C)C/C(C)=C/C=C/[C@@H]2OC)C[C@@H](OC(C)=O)[C@@H]1C` are 1.2 nM, 5.8 and 5.6.
For `CO/C1=C\C(C)=C\[C@@H](C)C(=O)[C@@H](C)C/C(C)=C/C=C/[C@H](OC)[C@@H]([C@@H](C)[C@@H](O)[C@H](C)[C@@]2(O)CC(=O)[C@H](C)[C@@H](C(C)C)O2)OC1=O`, the 50% inhibitory concentration (IC50) in data set [1] (cd4+ t cell) is greater than 1000 nM.
As to `CCCCCCCCC(=O)O[C@@H]1C[C@](O)([C@@H](C)[C@H](O)[C@H](C)[C@H]2OC(=O)/C(OC)=C/C(C)=C/[C@@H](C)[C@@H](O)[C@@H](C)C/C(C)=C/C=C/[C@@H]2OC)O[C@H](C(C)C)[C@H]1C`, the IC50 in data set [1] (setting [5]) is 130 nM. Besides, in data set [2], the selectivity ratio was 1.1. The “Ratio IC50” value in data set [3] is reported as 1.2.
In the case of `C/C=C/C=C/[C@H]1O[C@@](O)([C@@H](C)[C@H](O)[C@H](C)[C@H]2OC(=O)/C(OC)=C/C(C)=C/[C@@H](C)[C@@H](O)[C@@H](C)C/C(C)=C/C=C/[C@@H]2OC)C[C@@H](O[C@H]2C[C@@H](O)[C@H](O)[C@@H](C)O2)[C@@H]1C`, the CC50 at 72 h in data set [4] was found to be 1.3 nM.
Take `C/C=C/[C@H]1O[C@@](O)([C@@H](C)[C@H](O)[C@H](C)[C@H]2OC(=O)/C(OC)=C/C(C)=C/[C@@H](C)[C@@H](O)[C@@H](CC)[C@@H](OC(C)=O)[C@H](C)C/C(C)=C/C=C/[C@@H]2OC)C[C@@H](O[C@H]2C[C@@H](OC(C)=O)[C@H](OC(C)=O)[C@@H](C)O2)[C@@H]1C`: in data set [1] (setting [5]), the IC50 was found to be 2.8 nM. Besides, the selectivity ratio in data set [2] was found to be 1.8. Moreover, the “Ratio IC50” value in data set [3] is listed as 3.6.
For the molecule `CO/C1=C\C(C)=C\[C@@H](C)[C@@H](O)[C@@H](C)C/C(C)=C/C=C/[C@H](OC)[C@@H]([C@@H](C)[C@@H](O)[C@H](C)[C@H]2C[C@@H](OC)[C@H](C)[C@@H](C(C)C)O2)OC1=O`, the concentration for half-maximal inhibition (IC50) in data set [1] (setting [5]) was determined as 20 nM. Further, in data set [2], the selectivity ratio was 1.4. The “Ratio IC50” value in data set [3] is given as 2.7.
Take `C/C=C/[C@H]1O[C@@](O)([C@@H](C)[C@H](O)[C@H](C)[C@H]2OC(=O)/C(OC)=C/C(C)=C/[C@@H](C)[C@@H](O)[C@@H](CC)[C@@H](O)[C@H](C)C/C(C)=C/C=C/[C@@H]2OC)C[C@@H](O[C@H]2C[C@@H](OC(C)=O)[C@H](OC(C)=O)[C@@H](C)O2)[C@@H]1C`: the concentration for half-maximal inhibition (IC50) in data set [1] (setting [5]) is 0.72 nM. In data set [2], the selectivity ratio was 1.8. Further, in data set [3], the “Ratio IC50” value was found to be 4.2.
For the molecule `CNC(=O)O[C@@H](CC(C)C)c1nc([C@H]2OC(=O)/C(C)=C/C/C(C)=C/[C@@H](O)[C@@H](C)\C=C(C)/C=C(C)\C=C\[C@@H](O)[C@H](C)[C@H](OC)/C(C)=C/C=C/[C@@H]2C)cs1` [ARCHAZOLID A], in data set [1] (cd4+ t cell), the IC50 is 0.47 nM.
For the molecule `CO/C1=C\C(C)=C\[C@@H](C)[C@@H](O)[C@@H](C)C/C(C)=C/C=C/[C@H](OC)[C@@H]([C@@H](C)[C@@H](O)[C@H](C)[C@H]2C[C@@H](O)[C@H](C)[C@@H](C(C)C)O2)OC1=O`, the IC50 in data set [1] (setting [5]) stood at 34 nM. Moreover, in data set [2], the selectivity ratio was determined as 1.4. In addition, in data set [3], the “Ratio IC50” value worked out at 4.1.
In the case of `CO/C1=C\C(C)=C\[C@@H](C)C(=O)[C@@H](C)C/C(C)=C/C=C/[C@H](OC)[C@@H]([C@@H](C)[C@@H](O)[C@H](C)[C@@]2(O)C[C@@H](O)[C@H](C)[C@@H](C(C)C)O2)OC1=O`, the IC50 in data set [1] (cd4+ t cell) was greater than 1000 nM.
Regarding `C/C=C/[C@H]1O[C@@H]([C@@H](C)[C@H](O)[C@H](C)[C@H]2OC(=O)/C(OC)=C/C(C)=C/[C@@H](C)[C@@H](O)[C@@H](CC)[C@@H](O)[C@H](C)C/C(C)=C/C=C/[C@@H]2OC)C[C@@H](O)[C@@H]1C`, the half-maximal inhibitory concentration (IC50) in data set [1] (setting [5]) is 4.5 nM.
Consider `C/C=C/[C@H]1O[C@@](O)([C@@H](C)[C@H](O)[C@H](C)[C@H]2OC(=O)/C(OC)=C/C(C)=C/[C@@H](C)[C@@H](O)[C@@H](CC)[C@@H](O)[C@H](C)C/C(C)=C/C=C/[C@@H]2OC)C[C@@H](O[C@H]2C[C@@H](OC(C)=O)[C@H](OC(N)=O)[C@@H](C)O2)[C@@H]1C`, for which the selectivity ratio in data set [2] was found to be 8.5.
Turning to `CCCCC(=O)O[C@@H]1C[C@](O)([C@@H](C)[C@H](O)[C@H](C)[C@H]2OC(=O)/C(OC)=C/C(C)=C/[C@@H](C)[C@@H](O)[C@@H](C)C/C(C)=C/C=C/[C@@H]2OC)O[C@H](C(C)C)[C@H]1C`, the IC50 in data set [1] (setting [5]) turned out to be 37 nM. Moreover, the selectivity ratio in data set [2] was 1.4. In addition, the “Ratio IC50” value in data set [3] was found to be 1.5.
For `CO/C1=C\C(C)=C\[C@@H](C)[C@@H](O)[C@@H](C)C/C(C)=C/C=C/[C@H](OC)[C@@H]([C@@H](C)[C@@H](O)[C@H](C)[C@@]2(OC)C[C@@H](O)[C@H](C)[C@@H](C(C)C)O2)OC1=O`, the IC50 in data set [1] (setting [5]) worked out at 12 nM. The selectivity ratio in data set [2] came to 1.2. For the same molecule, the “Ratio IC50” value in data set [3] is reported as 2.3.
In the case of `CO/C1=C\C(C)=C\[C@@H](C)[C@@H](O)[C@@H](C)C/C(C)=C/C=C/[C@H](OC)[C@@H]([C@@H](C)[C@@H](O)[C@H](C)[C@@]2(O)C[C@@H](O[C@@H]3O[C@@H](C)[C@H](O)[C@@H](O)[C@H]3OC)[C@H](C)[C@@H](C(C)C)O2)OC1=O`, the CC50 at 72 h in data set [4] was found to be 1.4 nM.
`C/C=C/[C@H]1O[C@@](O)([C@@H](C)[C@H](O)[C@H](C)[C@H]2OC(=O)/C(OC)=C/C(C)=C/[C@@H](C)[C@@H](O)[C@@H](C)[C@@H](O)[C@H](C)C/C(C)=C/C=C/[C@@H]2OC)C[C@@H](O[C@H]2C[C@@H](OC(C)=O)[C@H](OC(N)=O)[C@@H](C)O2)[C@@H]1C`: in data set [1] (setting [5]), the half-maximal inhibitory concentration (IC50) amounted to 0.66 nM. For the same molecule, the selectivity ratio in data set [2] was 8. Further, the “Ratio IC50” value in data set [3] was determined as 21.
`CO/C1=C\C(C)=C\[C@@H](C)[C@@H](O)[C@@H](C)C/C(C)=C/C=C/[C@H](OC)[C@@H]([C@@H](C)[C@@H](O)[C@H](C)[C@H]2C=C(O)[C@H](C)[C@@H](C(C)C)O2)OC1=O`: the IC50 in data set [1] (setting [5]) stood at 140 nM. The selectivity ratio in data set [2] is 1.6. Further, in data set [3], the “Ratio IC50” value is listed as 2.6.
Take `C/C=C/[C@H]1O[C@@H]([C@@H](C)[C@H](O)[C@H](C)[C@H]2OC(=O)/C(OC)=C/C(C)=C/[C@@H](C)[C@@H](O)[C@@H](CC)[C@@H](O)[C@H](C)C/C(C)=C/C=C/[C@@H]2O)C[C@@H](O)[C@@H]1C`: in data set [1] (setting [5]), the IC50 came to 400 nM.
`C=C/C=C/C(=O)O[C@@H]1C[C@](O)([C@@H](C)[C@H](O)[C@H](C)[C@H]2OC(=O)/C(OC)=C/C(C)=C/[C@@H](C)[C@@H](O)[C@@H](C)C/C(C)=C/C=C/[C@@H]2OC)O[C@H](C(C)C)[C@H]1C`: the IC50 in data set [1] (setting [5]) was 17 nM. For the same molecule, the selectivity ratio in data set [2] is 1.4. Besides, the “Ratio IC50” value in data set [3] amounted to 1.5.
